Assay [1] addresses Cyclin-dependent kinase 2/cyclin E1 (Homo sapiens) (UniProt P24864+P24941). As to the kind of experiment: Inhibition of CDK2/cyclin E (unknown origin) assessed as residual activity at 50 uM relative to control. The format is protein-complex assay. The method in brief:
(§1)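 Selectivity profiling against a panel of 44 human kinases. For each kinase, ATP was set to that kinase's Km. Values are residual activity in duplicate assays.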

For assay [2], the target named is RAC-alpha serine/threonine-protein kinase (Homo sapiens) (UniProt P31749). As to the kind of experiment: Inhibition of PKBalpha (unknown origin) assessed as residual activity at 50 uM relative to control. The method in brief: (§2)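 Profiling panel of 44 human kinases. ATP set to each kinase's Km. Run in duplicate; duplicates within 15–17% of each other.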
Assay [3] deals with Serine/threonine-protein kinase STK11 (Homo sapiens) (UniProt Q15831). As to the kind of experiment: Inhibition of LKB1 (unknown origin) assessed as residual activity at 50 uM relative to control. The method in brief: as §1
Serine/threonine-protein kinase STK11 (Homo sapiens), sequence (Q15831 whole entry): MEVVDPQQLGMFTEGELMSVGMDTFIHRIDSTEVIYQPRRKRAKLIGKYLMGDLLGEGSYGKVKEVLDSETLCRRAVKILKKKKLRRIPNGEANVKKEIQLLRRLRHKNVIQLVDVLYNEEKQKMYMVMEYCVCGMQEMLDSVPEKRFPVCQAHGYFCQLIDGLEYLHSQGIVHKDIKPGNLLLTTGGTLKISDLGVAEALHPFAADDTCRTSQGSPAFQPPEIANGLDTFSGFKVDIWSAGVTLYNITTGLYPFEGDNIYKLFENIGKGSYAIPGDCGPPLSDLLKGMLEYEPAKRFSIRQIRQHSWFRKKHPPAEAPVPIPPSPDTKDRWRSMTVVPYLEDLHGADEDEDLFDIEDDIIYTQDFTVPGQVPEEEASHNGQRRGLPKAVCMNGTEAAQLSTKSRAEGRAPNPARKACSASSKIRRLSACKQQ
Assay [4] addresses Homeodomain-interacting protein kinase 2 (Homo sapiens) (UniProt Q9H2X6). Nature of the assay: Inhibition of HIPK2 (unknown origin) assessed as residual activity at 50 uM relative to control. The method in brief: as §1
The target of assay [5] is 5'-AMP-activated protein kinase catalytic subunit alpha-1 (Homo sapiens) (UniProt Q13131). Nature of the assay: Inhibition of AMPKalpha1 (unknown origin) assessed as residual activity at 50 uM relative to control. The method in brief:
as §1

In assay [6] the target is Insulin receptor (Homo sapiens) (UniProt P06213). Nature of the assay: Inhibition of activated IR (unknown origin) assessed as residual activity at 50 uM relative to control. The method in brief:
as §2

The target of assay [7] is Tyrosine-protein kinase Yes (Homo sapiens) (UniProt P07947). Nature of the assay: Inhibition of YES (unknown origin) assessed as residual activity at 50 uM relative to control. The gist of the method: as §2
Assay [8] has as its target Casein kinase II alpha/beta (Homo sapiens) (UniProt P67870+P68400). Nature of the assay: Inhibition of recombinant human GST-tagged CK2alpha2/CK2beta2 at 20 uM in presence of ATP and increasing CK2beta levels by radiometric kinase assay. The format is protein-complex assay. The gist of the method:
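CK2α fixed at 150 nM and inhibitor fixed at 20 μM. CK2β was titrated at increasing concentrations and activity was read in the radiometric assay.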

Assay [9] deals with Homeodomain-interacting protein kinase 3 (Homo sapiens) (UniProt Q9H422). Nature of the assay: Inhibition of HIPK3 (unknown origin) assessed as residual activity at 50 uM relative to control. The method in brief:
as §1

The target of assay [10] is Platelet-derived growth factor receptor alpha (Homo sapiens) (UniProt P16234). Nature of the assay: Inhibition of PDGFRalpha (unknown origin) assessed as residual activity at 50 uM relative to control. The method in brief:
as §1

For assay [11], the target named is CDK6/cyclin D3 (Homo sapiens) (UniProt P30281+Q00534). As to the kind of experiment: Inhibition of CDK6/cyclin D3 (unknown origin) assessed as residual activity at 50 uM relative to control. The format is protein-complex assay. The method in brief: as §1
In assay [12] the target is T1, Casein kinase II subunit alpha (Homo sapiens, UniProt P68400). Nature of the assay: Mixed-type inhibition of recombinant human GST-tagged CK2alpha in presence of ATP by Lineweaver-Burk plot analysis.
T1 sequence (P68400 whole entry): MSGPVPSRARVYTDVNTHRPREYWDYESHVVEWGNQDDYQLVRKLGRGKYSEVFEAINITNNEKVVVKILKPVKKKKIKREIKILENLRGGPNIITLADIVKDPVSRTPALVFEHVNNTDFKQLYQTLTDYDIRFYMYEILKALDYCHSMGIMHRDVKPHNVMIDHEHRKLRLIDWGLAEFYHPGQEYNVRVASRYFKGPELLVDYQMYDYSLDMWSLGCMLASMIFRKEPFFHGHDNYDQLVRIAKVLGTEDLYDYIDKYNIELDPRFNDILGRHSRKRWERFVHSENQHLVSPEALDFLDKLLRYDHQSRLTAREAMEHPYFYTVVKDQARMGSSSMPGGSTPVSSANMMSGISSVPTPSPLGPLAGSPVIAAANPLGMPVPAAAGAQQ
Assay [13] deals with Tyrosine-protein kinase JAK2 (Homo sapiens) (UniProt O60674). Nature of the assay: Inhibition of JAK2 (unknown origin) assessed as residual activity at 50 uM relative to control. The method in brief: as §1
Tyrosine-protein kinase JAK2 (Homo sapiens), sequence (O60674 whole entry): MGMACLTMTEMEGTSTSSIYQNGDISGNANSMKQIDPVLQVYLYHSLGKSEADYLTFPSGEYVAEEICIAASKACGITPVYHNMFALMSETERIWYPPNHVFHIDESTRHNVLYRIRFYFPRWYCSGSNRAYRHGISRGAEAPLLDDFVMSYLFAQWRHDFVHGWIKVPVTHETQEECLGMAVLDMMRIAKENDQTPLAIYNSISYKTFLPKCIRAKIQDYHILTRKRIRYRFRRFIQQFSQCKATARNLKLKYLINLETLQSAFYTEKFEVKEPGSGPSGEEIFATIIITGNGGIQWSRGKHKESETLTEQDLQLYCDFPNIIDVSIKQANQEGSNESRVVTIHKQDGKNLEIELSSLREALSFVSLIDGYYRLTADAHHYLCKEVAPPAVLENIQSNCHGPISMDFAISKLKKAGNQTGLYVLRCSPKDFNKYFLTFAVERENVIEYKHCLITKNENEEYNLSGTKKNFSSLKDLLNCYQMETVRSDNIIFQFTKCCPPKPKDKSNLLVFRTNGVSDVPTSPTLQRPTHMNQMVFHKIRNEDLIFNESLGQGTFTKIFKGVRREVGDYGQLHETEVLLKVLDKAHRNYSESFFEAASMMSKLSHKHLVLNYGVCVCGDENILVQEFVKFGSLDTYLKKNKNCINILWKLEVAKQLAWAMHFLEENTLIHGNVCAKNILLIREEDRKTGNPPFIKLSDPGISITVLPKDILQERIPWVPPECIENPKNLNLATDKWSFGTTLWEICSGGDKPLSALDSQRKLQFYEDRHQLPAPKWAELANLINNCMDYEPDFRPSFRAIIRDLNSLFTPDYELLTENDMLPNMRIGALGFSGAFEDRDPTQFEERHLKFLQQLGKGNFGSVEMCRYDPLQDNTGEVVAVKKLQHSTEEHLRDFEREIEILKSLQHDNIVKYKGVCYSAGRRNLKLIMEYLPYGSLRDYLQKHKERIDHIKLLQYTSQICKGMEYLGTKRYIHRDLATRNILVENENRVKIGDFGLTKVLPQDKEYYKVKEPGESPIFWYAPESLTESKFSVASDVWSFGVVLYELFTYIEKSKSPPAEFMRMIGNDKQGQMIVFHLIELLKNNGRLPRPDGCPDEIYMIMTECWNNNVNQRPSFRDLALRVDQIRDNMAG
For assay [14], the target named is T1, Casein kinase II subunit alpha. Nature of the assay: Inhibition of recombinant human GST-tagged CK2alpha in presence of ATP by radiometric kinase assay.

Each structure is given as a SMILES string. Active and inactive are the calls of the source. The rule behind the calls is not given here.

Platelet-derived growth factor receptor alpha (Homo sapiens), sequence (P16234 whole entry): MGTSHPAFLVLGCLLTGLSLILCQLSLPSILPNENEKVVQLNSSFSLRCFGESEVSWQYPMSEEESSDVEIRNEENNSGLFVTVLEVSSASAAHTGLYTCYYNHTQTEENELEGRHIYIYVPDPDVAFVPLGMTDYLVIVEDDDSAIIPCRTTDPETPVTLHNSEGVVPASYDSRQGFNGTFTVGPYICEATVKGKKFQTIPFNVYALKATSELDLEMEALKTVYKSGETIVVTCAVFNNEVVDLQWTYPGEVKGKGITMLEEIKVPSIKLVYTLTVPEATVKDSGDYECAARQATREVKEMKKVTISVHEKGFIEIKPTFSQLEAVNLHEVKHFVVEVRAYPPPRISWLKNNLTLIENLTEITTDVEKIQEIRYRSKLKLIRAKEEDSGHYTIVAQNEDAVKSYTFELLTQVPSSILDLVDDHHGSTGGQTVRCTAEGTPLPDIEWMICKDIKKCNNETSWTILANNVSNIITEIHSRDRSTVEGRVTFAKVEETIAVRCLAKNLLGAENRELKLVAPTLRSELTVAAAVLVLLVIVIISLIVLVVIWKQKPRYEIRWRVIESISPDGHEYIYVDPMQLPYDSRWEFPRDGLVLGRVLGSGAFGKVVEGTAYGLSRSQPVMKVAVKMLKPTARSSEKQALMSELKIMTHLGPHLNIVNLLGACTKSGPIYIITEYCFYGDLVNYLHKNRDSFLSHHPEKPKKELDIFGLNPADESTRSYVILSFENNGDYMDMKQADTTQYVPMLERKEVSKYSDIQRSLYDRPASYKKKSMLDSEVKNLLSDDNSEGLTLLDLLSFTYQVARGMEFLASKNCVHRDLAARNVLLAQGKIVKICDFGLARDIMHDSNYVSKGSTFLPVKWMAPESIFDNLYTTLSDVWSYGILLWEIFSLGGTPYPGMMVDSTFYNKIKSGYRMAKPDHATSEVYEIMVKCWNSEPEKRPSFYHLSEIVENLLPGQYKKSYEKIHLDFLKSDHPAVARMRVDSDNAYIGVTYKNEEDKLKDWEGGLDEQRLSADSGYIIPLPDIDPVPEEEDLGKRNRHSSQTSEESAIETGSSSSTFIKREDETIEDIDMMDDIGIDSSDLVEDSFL
Casein kinase II alpha/beta (Homo sapiens), sequence (P67870 2-215 limits assumed): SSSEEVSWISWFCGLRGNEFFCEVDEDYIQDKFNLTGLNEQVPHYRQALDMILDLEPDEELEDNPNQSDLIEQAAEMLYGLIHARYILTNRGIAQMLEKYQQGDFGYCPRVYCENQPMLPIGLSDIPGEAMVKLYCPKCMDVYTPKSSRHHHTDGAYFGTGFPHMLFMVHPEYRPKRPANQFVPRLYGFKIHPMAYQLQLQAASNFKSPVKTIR
Casein kinase II alpha/beta (Homo sapiens), sequence (P68400 whole entry partner): as the sequence (P68400 whole entry) above
Insulin receptor (Homo sapiens), sequence (P06213 28-758 limits assumed): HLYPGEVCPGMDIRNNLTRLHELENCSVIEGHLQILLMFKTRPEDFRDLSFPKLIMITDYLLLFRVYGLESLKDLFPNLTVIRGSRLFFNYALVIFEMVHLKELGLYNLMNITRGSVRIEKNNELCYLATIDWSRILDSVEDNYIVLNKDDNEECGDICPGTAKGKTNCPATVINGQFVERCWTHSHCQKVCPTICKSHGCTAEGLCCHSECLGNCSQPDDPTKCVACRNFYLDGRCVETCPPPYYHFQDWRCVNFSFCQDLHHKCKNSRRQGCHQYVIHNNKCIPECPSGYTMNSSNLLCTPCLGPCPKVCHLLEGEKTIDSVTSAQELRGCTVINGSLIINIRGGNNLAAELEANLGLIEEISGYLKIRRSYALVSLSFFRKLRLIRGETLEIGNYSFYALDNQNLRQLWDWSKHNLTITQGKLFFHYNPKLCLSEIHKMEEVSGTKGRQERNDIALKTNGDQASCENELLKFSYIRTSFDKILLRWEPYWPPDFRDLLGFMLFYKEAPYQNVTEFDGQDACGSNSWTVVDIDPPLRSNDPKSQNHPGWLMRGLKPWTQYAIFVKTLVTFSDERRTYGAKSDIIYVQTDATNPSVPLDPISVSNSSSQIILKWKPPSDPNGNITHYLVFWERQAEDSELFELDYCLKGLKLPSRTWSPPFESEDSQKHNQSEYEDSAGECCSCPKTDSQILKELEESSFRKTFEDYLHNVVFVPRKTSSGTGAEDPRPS
Insulin receptor (Homo sapiens), sequence (P06213 763-1382 limits assumed): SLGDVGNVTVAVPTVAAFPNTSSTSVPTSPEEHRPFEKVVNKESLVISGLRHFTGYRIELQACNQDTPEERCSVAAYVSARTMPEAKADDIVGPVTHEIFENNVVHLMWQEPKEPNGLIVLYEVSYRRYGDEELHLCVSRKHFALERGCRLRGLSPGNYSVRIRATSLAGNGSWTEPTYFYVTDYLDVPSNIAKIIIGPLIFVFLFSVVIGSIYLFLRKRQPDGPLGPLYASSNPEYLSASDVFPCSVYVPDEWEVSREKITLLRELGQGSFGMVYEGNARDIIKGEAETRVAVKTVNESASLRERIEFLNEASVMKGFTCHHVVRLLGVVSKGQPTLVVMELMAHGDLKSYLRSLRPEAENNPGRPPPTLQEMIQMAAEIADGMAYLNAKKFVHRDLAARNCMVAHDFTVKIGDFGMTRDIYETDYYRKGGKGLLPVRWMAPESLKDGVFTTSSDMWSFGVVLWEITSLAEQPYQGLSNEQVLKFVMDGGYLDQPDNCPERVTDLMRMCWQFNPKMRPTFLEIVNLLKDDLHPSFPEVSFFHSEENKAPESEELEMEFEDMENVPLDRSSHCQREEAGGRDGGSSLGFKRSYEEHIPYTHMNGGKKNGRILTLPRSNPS

The term Ki denotes the dissociation constant of the complex between target and ligand, obtained from inhibition or displacement. By IC50 is commonly meant the midpoint of a concentration-inhibition curve. Regarding `O=C(O)c1ccc(Nc2nc(-c3cccc([N+](=O)[O-])c3)cs2)cc1`, the Activity in [1] turned out to be 101%; in assay [2], 85%; in [3], 85%; in [4] it was 83%; in assay [5] it was 71%; in [6] it was 93%. The Activity was 100% in [7]; 98% in assay [9]; 65% in assay [10]; 95% in [11]; 104% in assay [13]. In addition, in [8], the inhibition entry was “Active”. Also, the Ki in assay [12] is 1.6 µM. In addition, the IC50 in assay [14] is 7 µM.

Source of the values: ChEMBL document CHEMBL4411337, “2-Aminothiazole Derivatives as Selective Allosteric Modulators of the Protein Kinase CK2. 1. Identification of an Allosteric Binding Site” (J Med Chem, 2019).
